Assay outcomes deposited in PubChem by Broad Institute.
Ecoli rRNA inh – reduced GFP signal of wild-type E. coli, primary screen, bacterial rRNA inhibitor project, GFP/RFP fluorescence, OD600, single point. hit rate 1.6% among 350,000. GFP signal change (wild-type ribosome), % (test concentration not listed). AID 720706, 2013. E. coli WT GFP vs humanized-ribosome RFP mutants, 24 h; active compounds read low; DMSO median 0, no signal -100;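 active = significant combined selectivity score with lowered wild-type GFP, culture density cut under 30%, mutant RFP and density less affected; inactive = any of these conditions unmet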
FN deposition inh – inhibitors of fibronectin matrix deposition, primary screen, AH1F cells, Alexa488-fibronectin fluorescence, plate reader; AH1F fibroblasts, overnight; inhibition, % at 12.6 µM; hit rate 0.086% among 350,000; AID 743247, 2014;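 active = mean inhibition across replicates of 30% or more, regardless of how many single replicates reach that level; inconclusive = mean under 30% yet at least half of replicates reach 30%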
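Material – AH1F fibroblast monolayer, labelled fibronectin deposition · Reagent – labelled fibronectin 24 nM · Timing – 1 h adhesion, overnight exposure · Measured by – fluorescence at 485 nm excitation, 525 nm emission · Read-out – inhibition of fibronectin deposition signal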
PGC1a acetyl inh – inhibitors of PGC1a acetylation signal, primary screen, cell-based, U2OS, AlphaScreen, inhibitor mode; AlphaScreen anti-acetyl-lysine; with virally co-expressed GCN5 acetyltransferase; inhibition, % at 15.6 µM; hit rate 0.17% among 350,000;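 active = every replicate shows inhibition of at least 40%; inconclusive = mean inhibition at least 40% but some replicate below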
Env fusion inh – inhibitors of HIV-1 Env-driven cell-cell fusion, primary screen, HeLa-JRFL effector, CEM21 target cells, luciferase. inhibition, % at 12.3 µM. hit rate 1.1% among 360,000;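 active = mean replicate inhibition score of at least 50 and every replicate individually at or above 50; inconclusive = only one of the two criteria met; inactive = mean below 50 and not all replicates reaching 50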
DENV2 CPE rescue – inhibitors of DENV2 cytopathic effect, primary screen, cell-based, plate reader, single concentration; DENV2-infected cells, cytopathic effect rescue; CPE inhibition, % at 9.99 µM; hit rate 1.7% among 350,000; AID 651640, 2012; in the data active = CPE inhibition above about 20%, passing the limit was not always enough; inconclusive = no clear call, values can overlap the other calls; tested in BHK-21 cells
PglD inh – C. jejuni PglD acetyltransferase inhibitors, primary screen, biochemical, DTNB colorimetric, single point. UDP-N-acetylbacillosamine N-acetyltransferase PglD (Campylobacter jejuni). purified PglD enzyme, DTNB colorimetric CoA detection. inhibition, % at 12.5 µM. hit rate 0.098% among 360,000. AID 602405, 2012; in the data active = inhibition above about 16%, passing the limit was not always enough; inconclusive = no clear call, values can overlap the other calls
HepG2 tox – cytotoxicity in HepG2 cells, dose response, cytotoxicity control, cell-based, CellTiter-Glo luminescence, cherry-pick, set 4. shares compounds with Ecoli rRNA inh. HepG2 viability, ATP luminescence, 72 h. activity change, negative = cytotoxicity, unspecified at 26 µM. 30 tested, under 10 active. AID 743480, 2014;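 active = compounds whose fitted half-maximal signal-loss concentration is at most twice their highest valid dose; inconclusive = flat curve with 30 to 70% signal loss, or poor fit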
AID977621 – growth inhibition of wild-type GFP E. coli, dose response, H69 mutant RFP, cherry-pick | shares compounds with Ecoli rRNA inh | E. coli wild-type GFP strain growth, fluorescence, 24 h | activity change, negative = inhibition at 50 µM | 1,900 tested, under 10 active | AID 977621, 2014;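 active = Wild-type ribosome reporter drop at least double the humanized mutant ribosome reporter drop, growth loss under a set limit; inconclusive = no clear call, values can overlap the other calls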;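 note: wild-type GFP and H69 mutant RFP strains grown together 50/50 in each well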
AID977628 – E. coli growth inhibition, wild-type GFP versus h24 humanized RFP strain, dose response, h24 mutant RFP vs wild-type GFP, cherry-pick. shares compounds with Ecoli rRNA inh. E. coli WT GFP strain growth, fluorescence, 24 h. activity change, negative = inhibition at 50 µM. 1,900 tested, under 10 active. AID 977628, 2014;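 active = compound lowering the normal-ribosome reporter at least twice as much as the humanized-ribosome reporter, growth loss under a set limit; inconclusive = no clear call, values can overlap the other calls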;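 note: wild-type GFP and h24 humanized RFP strains co-cultured 1 to 1 per well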
Hits are given with their value; n = inactive; u = inconclusive; x = not tested or not shown. The list is not random: actives were taken first. Their share in the collection is about 3.5%.

SMILES | Ecoli rRNA inh | FN deposition inh | PGC1a acetyl inh | Env fusion inh | DENV2 CPE rescue | PglD inh | AID977621 | AID977628 | others
C[C@@H]1CCCCO[C@H](CN(C)CC2CC2)[C@H](C)CN([C@@H](C)CO)C(=O)c2cc(NC(=O)Nc3cccc4ccccc34)ccc2O1 | -27 | x | n | n | n | n | x | x | HepG2 tox=n
CCS(=O)(=O)N1CCCCN2[C@H](C1)[C@@H](c1ccc(C#Cc3ccccn3)cc1)[C@@H]2CO | n | n | n | x | u | n | x | x
O=C(Nc1ccc2c(c1)OCCO2)C1C(c2ccccc2)=Nc2ccccc2N1C(=O)c1cccnc1 (centres undefined) | -8.2 | n | x | n | n | x | n | u
CN1C(=O)c2cc(NC(=O)c3cccc(F)c3)ccc2OC[C@@H]2O[C@H](CC(=O)NCC3CCCCC3)CC[C@H]21 | n | n | n | n | n | n | x | x
Cc1ccc(CN=c2c([N+](=O)[O-])nn(-c3cccc(C)c3)n2O)cc1 | n | n | x | n | n | x | x | x
C[C@@H]1CN([C@H](C)CO)C(=O)c2cc(NC(=O)C3CCCCC3)ccc2O[C@H]1CN(C)Cc1ccc(C(=O)O)cc1 | n | x | n | x | n | n | x | x
Cc1noc(C)c1S(=O)(=O)N(C)C[C@H]1Oc2ccc(NC(=O)NC(C)C)cc2CC(=O)N([C@H](C)CO)C[C@H]1C | n | x | n | n | n | n | x | x
Cc1noc(C)c1NC(=O)N(C)C[C@@H]1OCCCC[C@H](C)Oc2ccc(NC(=O)Nc3ccc4c(c3)OCO4)cc2C(=O)N([C@@H](C)CO)C[C@H]1C | n | x | n | n | n | n | x | x
O=C(c1ccccn1)N1CC(=O)N2[C@@H](CO)[C@@H](c3ccc(C#CC4CCCC4)cc3)[C@@H]2C1 | n | x | n | x | n | x | x | x
CCN(CC)S(=O)(=O)c1cccc(C(=O)Nc2cc(C)cc(C)c2)c1 | x | n | n | n | x | n | x | x
CCOc1ccc2nc(NC(=O)CSc3nc(SC)ns3)sc2c1 | -24 | x | n | x | n | n | n | x
O=C(NCc1ccccc1)c1nc(S(=O)(=O)Cc2ccccc2)ncc1Cl | -24.1 | n | n | n | n | n | n | n
C/C=C/c1ccc([C@@H]2[C@@H](CNC(=O)CC3CC3)N(C(C)=O)[C@H]2CO)cc1 | n | n | n | x | n | n | x | x
COc1ccc(CN(C)C[C@H]2Oc3c(NS(=O)(=O)c4ccc(Cl)cc4)cccc3C(=O)N([C@@H](C)CO)C[C@H]2C)cc1 | n | x | n | x | n | n | x | x
C[C@]12C(=O)N(c3ccc(F)cc3)C(=O)N1[C@@H]1c3ccccc3OC[C@@H]1[C@H]2c1ccccc1 | -25 | n | x | n | n | n | n | n
O=C(O)c1cc(-c2ccc(Cl)s2)nc2ccccc12 | -26.6 | x | n | n | n | x | n | u
O=C(Nc1cccc(F)c1)N1C[C@@H]2[C@H](c3ccccc31)[C@H](CO)N2C(=O)Cc1ccccn1 | -18 | n | n | x | n | n | n | n
COc1ccccc1/C=C/C=N/n1c(-c2ccncc2)n[nH]c1=S | x | n | x | n | x | x | x | x
O=C(Nc1nccs1)C1CCN(S(=O)(=O)c2cccs2)CC1 | n | n | n | n | x | n | x | x
COc1ccc(S(=O)(=O)Cc2ccc(C(=O)N3CCN(c4cc(C)ccc4C)CC3)o2)cc1 | n | n | n | n | n | n | x | x
Cc1ccc(S(=O)(=O)N2CCOCC2)cc1NC(=O)COc1ccc(-c2nnco2)cc1 | -19 | x | n | n | n | n | n | u
CCOC(=O)c1cnc2ccccc2c1NCc1ccco1 | -29.5 | n | n | n | n | n | x | n
CC(CCc1ccccc1)NC(=O)CNC(=O)COc1ccccc1 (centres undefined) | -14 | n | n | n | n | x | n | x
O=C(CCCOc1ccc(Cl)cc1Cl)Nc1ccccc1C(=O)O | -30 | n | n | n | n | n | n | x
